Calls of active or inactive are those of the source. No cut-off for these calls is given here.
Experiments:
[1] = biological target: T1, Macrophage metalloelastase (Homo sapiens, UniProt P39900); test: Binding affinity to MMP-12 catalytic domain (unknown origin) assessed as hydrodynamic radius by dynamic light scattering method
In short: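 Samples in glass tubes sat in a thermostatic cell filled with decahydronaphthalene for refractive-index matching. Cumulant fitting of the light-scattering data gave the diffusion coefficient of the complexes, and the average hydrodynamic radius came from the Stokes–Einstein relation assuming spherical particles.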
Target sequence in this assay (P39900 106-470 limits assumed): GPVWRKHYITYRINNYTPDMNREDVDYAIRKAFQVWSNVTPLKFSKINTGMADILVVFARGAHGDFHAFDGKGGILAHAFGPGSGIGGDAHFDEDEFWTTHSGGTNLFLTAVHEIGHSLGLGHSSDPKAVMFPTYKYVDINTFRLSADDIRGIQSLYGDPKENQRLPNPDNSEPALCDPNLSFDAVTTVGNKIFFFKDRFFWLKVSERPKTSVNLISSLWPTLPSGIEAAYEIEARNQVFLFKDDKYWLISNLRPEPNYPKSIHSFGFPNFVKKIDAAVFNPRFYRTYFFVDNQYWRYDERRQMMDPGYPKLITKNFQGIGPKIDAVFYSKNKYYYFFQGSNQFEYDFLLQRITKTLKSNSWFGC

[2] = biological target: T2, Matrix metalloproteinase-9 (Homo sapiens, UniProt P14780); test: Inhibition of MMP-9 catalytic domain (unknown origin)
[3] = biological target: T3, Interstitial collagenase (Homo sapiens, UniProt P03956); test: Inhibition of MMP-1 (unknown origin) assessed as inhibition of hydrolysis of Mca-Pro-Leu-Gly-Leu-Dpa-Ala-Arg-NH2 substrate by fluorimetric assay
T3 sequence (P03956 whole entry): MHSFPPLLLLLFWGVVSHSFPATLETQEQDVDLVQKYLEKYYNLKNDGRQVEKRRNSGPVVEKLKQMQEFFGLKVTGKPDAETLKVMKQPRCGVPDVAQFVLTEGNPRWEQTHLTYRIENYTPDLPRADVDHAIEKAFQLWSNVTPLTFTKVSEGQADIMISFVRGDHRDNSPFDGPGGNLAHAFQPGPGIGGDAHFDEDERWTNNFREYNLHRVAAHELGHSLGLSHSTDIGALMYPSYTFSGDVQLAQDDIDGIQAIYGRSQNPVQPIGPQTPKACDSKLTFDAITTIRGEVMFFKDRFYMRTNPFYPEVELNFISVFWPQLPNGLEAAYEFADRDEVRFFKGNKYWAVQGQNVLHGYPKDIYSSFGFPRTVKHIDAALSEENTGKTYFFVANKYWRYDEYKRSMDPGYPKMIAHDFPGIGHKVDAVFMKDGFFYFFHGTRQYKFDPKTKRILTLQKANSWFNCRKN

[4] = biological target: T4, Matrilysin (Homo sapiens, UniProt P09237); test: Inhibition of MMP-7 (unknown origin) assessed as inhibition of hydrolysis of Mca-Pro-Leu-Gly-Leu-Dpa-Ala-Arg-NH2 substrate by fluorimetric assay
T4 sequence (P09237 whole entry): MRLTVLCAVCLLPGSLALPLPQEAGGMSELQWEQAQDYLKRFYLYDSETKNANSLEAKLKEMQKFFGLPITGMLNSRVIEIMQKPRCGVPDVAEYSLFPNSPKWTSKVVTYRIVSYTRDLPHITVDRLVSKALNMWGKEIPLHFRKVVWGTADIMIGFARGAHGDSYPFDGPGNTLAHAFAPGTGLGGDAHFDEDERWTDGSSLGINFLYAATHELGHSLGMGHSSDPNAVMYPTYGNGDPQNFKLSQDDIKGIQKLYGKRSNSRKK

[5] = biological target: T1, Macrophage metalloelastase; test: Binding affinity to 15N-enriched MMP-12 catalytic domain (unknown origin) at 0.2 mM by 2D 1H-15N HSQC NMR spectroscopy
In short: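 Ligand was added from a DMSO-d₆ solution to a final 0.2 mM with 1% DMSO-d₆. Amide NH resonances were followed by sensitivity-enhanced 2D ¹H-¹⁵N HSQC, and spectral changes were the binding read-out.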
Target sequence in this assay (P39900 106-470 limits assumed): as the sequence (P39900 106-470 limits assumed) above

[6] = biological target: Collagenase 3 (Homo sapiens, UniProt P45452); test: Inhibition of MMP-13 (unknown origin) assessed as inhibition of hydrolysis of Mca-Pro-Leu-Gly-Leu-Dpa-Ala-Arg-NH2 substrate by fluorimetric assay
[7] = biological target: T2, Matrix metalloproteinase-9; test: Inhibition of human recombinant MMP-9 catalytic domain (112 to 445 residues) expressed in Escherichia coli assessed as inhibition of hydrolysis of Mca-Pro-Leu-Gly-Leu-Dpa-Ala-Arg-NH2 substrate by fluorimetric assay
In short: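 Inhibition constant toward MMP-9 was determined fluorimetrically by monitoring hydrolysis of the quenched peptide substrate Mca-Pro-Leu-Gly-Leu-Dpa-Ala-Arg-NH₂.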

[8] = biological target: T1, Macrophage metalloelastase; test: Inhibition of MMP-12 catalytic domain (unknown origin) assessed as inhibition of hydrolysis of Mca-Pro-Leu-Gly-Leu-Dpa-Ala-Arg-NH2 substrate by fluorimetric assay
Target sequence in this assay (P39900 whole entry, the tested form may be a part): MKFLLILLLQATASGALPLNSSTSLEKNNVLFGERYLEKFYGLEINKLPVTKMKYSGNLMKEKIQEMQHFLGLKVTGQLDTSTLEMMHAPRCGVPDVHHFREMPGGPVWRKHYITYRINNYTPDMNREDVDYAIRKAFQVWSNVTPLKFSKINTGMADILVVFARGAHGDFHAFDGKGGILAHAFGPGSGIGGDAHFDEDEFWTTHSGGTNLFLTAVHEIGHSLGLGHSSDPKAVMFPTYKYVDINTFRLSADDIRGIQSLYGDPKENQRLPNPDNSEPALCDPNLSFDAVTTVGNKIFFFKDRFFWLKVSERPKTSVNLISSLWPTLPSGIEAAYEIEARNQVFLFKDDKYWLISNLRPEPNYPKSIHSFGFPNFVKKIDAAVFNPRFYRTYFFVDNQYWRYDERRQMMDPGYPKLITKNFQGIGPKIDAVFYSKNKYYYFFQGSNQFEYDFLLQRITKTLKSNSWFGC

[9] = biological target: 72 kDa type IV collagenase (Homo sapiens, UniProt P08253); test: Inhibition of MMP-2 (unknown origin) assessed as inhibition of hydrolysis of Mca-Pro-Leu-Gly-Leu-Dpa-Ala-Arg-NH2 substrate by fluorimetric assay
Chain of 72 kDa type IV collagenase (P08253 whole entry): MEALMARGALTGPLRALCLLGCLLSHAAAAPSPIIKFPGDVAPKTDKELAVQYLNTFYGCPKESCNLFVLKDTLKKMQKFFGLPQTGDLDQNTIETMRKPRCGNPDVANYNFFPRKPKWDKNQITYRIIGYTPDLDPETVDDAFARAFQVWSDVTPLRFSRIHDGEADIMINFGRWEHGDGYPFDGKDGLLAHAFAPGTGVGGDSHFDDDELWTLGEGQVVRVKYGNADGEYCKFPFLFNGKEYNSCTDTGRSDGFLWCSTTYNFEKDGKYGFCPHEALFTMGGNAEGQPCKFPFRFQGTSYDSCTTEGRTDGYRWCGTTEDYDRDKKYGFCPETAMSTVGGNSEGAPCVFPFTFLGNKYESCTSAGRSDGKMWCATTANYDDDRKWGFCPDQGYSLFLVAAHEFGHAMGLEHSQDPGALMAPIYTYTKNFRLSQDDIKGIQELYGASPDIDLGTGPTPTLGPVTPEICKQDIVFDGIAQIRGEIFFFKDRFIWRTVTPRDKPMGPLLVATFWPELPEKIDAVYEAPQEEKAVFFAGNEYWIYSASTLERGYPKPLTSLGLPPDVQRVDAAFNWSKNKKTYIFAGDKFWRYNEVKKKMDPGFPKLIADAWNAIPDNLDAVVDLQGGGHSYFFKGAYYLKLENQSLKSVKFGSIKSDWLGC

T2 sequence (P14780 whole entry, the tested form may be a part): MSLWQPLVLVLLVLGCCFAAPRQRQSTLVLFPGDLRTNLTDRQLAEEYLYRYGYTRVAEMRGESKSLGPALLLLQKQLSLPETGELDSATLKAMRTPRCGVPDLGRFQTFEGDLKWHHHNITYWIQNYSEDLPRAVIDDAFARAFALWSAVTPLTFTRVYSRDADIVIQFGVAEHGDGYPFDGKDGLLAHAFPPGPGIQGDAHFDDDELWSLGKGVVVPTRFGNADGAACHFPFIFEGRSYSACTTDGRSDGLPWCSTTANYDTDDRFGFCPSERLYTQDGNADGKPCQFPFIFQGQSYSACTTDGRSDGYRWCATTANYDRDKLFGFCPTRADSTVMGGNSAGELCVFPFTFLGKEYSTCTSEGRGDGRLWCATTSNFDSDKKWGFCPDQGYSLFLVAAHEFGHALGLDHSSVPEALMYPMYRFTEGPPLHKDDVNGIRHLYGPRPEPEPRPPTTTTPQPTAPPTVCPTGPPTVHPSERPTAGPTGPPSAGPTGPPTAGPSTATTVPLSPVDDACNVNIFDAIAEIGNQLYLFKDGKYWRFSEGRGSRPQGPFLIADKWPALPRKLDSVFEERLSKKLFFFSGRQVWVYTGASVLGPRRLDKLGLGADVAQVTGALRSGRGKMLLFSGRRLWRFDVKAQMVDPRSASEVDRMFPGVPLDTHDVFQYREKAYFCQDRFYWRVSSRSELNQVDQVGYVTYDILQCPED

Row | Activity [1] | Ki [2] | Ki [3] | Ki [4] | Activity [5] | Ki [6] | Ki [7] | Ki [8] | Ki [9] | Compound
1 | 2.1 nm | – | – | – | – | – | – | – | – | COc1ccc(S(=O)(=O)N(CC(=O)NO)CC(C)C)cc1
2 | – | 289 nM | – | – | – | – | – | – | – | COc1ccc(S(=O)(=O)N(CCNC(=O)CCCCC(=O)NCCNC(=O)CCN(CCNC(=O)OC(C)(C)C)CCC(=O)NCCNC(=O)CCCCC(=O)NCCN([C@H](CO)C(=O)NO)S(=O)(=O)c2ccc(OC)cc2)[C@H](CO)C(=O)NO)cc1
3 | 3 nm | – | 143 nM | 3760 nM | Active | 57.5 nM | 18 nM | 23 nM | 15.9 nM | COc1ccc(S(=O)(=O)N(CCCCCNC(=O)CCCCC(=O)NCCNC(=O)CCN(CCNC(=O)OC(C)(C)C)CCC(=O)NCCNC(=O)CCCCC(=O)NCCCCCN([C@H](CO)C(=O)NO)S(=O)(=O)c2ccc(OC)cc2)[C@H](CO)C(=O)NO)cc1

Reference: ChEMBL document CHEMBL3875192, “Synthesis and binding monitoring of a new nanomolar PAMAM-based matrix metalloproteinases inhibitor (MMPIs)” (Bioorg Med Chem, 2017)
